ABCG2 block: human ABCG2 inhibition, ABCB1 as counter-screen | Q9UNQ0 | IgMXP3 cells, JC-1 efflux, flow cytometry | inhibition, % at 6.6 µM | 0.1% of 190,000 active;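 active means inhibition above 80%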;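 further: 0% = DMSO and 100% = nicardipine control wells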
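test system = two drug-resistant human cell lines, ABCG2 and ABCB1 | amount = 3 million cells/mL final, two lines in 1:1 ratio | reagent = JC-1 transporter substrate | doses = one concentration, 6.6 µM final | incubation = 10 min at 25 °C | signal = flow cytometric JC-1 green MFI at 530 nm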
ABCB1 inh: human ABCB1 inhibition, ABCG2 as counter-screen; CCRF-Adr cells, JC-1 efflux, flow cytometry; inhibition, % at 6.6 µM; 0.067% of 190,000 active; AID 1326; in the data active means inhibition above about 40%;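 further: 0% = vehicle and 100% = reference inhibitor; higher value means more JC-1 retained so stronger ABCB1 efflux block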
Target sequence (P08183 whole entry, looked up): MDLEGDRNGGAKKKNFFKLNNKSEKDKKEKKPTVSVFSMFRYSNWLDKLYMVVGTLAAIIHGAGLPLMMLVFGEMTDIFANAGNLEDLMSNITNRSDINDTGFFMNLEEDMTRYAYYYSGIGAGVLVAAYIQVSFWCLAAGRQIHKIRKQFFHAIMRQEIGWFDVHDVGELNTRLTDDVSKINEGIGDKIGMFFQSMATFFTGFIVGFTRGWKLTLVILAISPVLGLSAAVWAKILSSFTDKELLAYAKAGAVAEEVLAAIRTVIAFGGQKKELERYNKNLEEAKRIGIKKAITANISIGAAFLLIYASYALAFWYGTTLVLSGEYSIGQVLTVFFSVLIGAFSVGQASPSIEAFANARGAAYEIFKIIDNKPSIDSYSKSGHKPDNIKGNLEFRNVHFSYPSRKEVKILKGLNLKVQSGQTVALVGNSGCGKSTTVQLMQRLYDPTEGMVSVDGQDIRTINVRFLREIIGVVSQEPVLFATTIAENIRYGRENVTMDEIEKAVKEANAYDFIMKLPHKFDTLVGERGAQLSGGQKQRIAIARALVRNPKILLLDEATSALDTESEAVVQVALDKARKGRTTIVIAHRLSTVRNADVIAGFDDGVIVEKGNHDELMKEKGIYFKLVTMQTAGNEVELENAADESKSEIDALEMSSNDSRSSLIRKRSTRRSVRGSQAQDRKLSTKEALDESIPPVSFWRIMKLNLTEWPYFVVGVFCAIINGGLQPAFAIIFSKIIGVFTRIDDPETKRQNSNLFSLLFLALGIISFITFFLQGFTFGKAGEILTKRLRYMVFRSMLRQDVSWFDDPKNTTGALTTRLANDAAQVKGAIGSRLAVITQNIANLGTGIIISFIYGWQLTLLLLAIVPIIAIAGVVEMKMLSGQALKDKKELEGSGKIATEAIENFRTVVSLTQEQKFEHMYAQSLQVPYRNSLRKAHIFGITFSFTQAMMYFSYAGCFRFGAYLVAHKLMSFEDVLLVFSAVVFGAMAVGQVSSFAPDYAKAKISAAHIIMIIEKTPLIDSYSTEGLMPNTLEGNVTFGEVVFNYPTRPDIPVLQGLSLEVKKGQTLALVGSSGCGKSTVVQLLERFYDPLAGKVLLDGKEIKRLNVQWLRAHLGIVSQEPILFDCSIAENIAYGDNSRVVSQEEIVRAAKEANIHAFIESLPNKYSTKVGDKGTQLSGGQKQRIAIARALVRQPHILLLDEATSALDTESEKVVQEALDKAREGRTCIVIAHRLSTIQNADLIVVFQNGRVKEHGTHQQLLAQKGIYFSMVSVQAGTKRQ
L major viab: reduces viability of Leishmania major promastigotes. resazurin fluorescence viability. inhibition, % at 10 µM. 9% of 200,000 active; in the data active means inhibition above about 50%;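 further: promastigotes grown with compound for 44 hours at 28 °C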
RAM network inh: inhibitors of the yeast RAM network; 1.8% of 190,000 active; AID 868; inhibition, % at 50 µM; S. cerevisiae dse1pr::URA3 reporter, 5-FOA growth OD615, 2 d; analog-sensitive cbk1-as2 kinase mutant strain;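 active means inhibition above a set limit, 3 SD over mean compound inhibition, cut at about 8.4% in these data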;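 further: 0% = DMSO-only wells with no growth and 100% = 10 µM 1-NA-PP1 full growth; inhibition rescues growth on 5-FOA so higher OD means more RAM inhibition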
WT yeast gro inh: growth inhibition of WT yeast, mitochondrial fusion screen; mitochondrial fusion phenotypic screen, WT strain; inhibition, % at 10 µM; 2.1% of 190,000 active; AID 1362; in the data active means inhibition above about 58%; tested in S. cerevisiae
The depositor's hits bear a star; / = no result given. A selection: hits, their analogues and other compounds. The true share with any hit is near 12%.

SMILES	ABCG2 block	ABCB1 inh	L major viab	RAM network inh	WT yeast gro inh
CCN(CC)C(=O)c1ccc(NC(=O)COc2ccc([N+](=O)[O-])cc2Cl)cc1	13	1	50*	4	-2
CC(=O)N1CCCSC1=Nc1ccccc1	-2	0	70*	1	-4
CCOC(=O)C1=CC(=C2C(=O)N(CC)C(=S)N(CC)C2=O)c2ccccc2O1	8	0	-5	0	4
CN1CC(C(=O)c2ccc(Cl)cc2)C(c2ccc(N(C)C)cc2)C1 (centres undefined)	2	0	34	1	16
COCCNC(=O)c1c(N)n(Cc2ccco2)c2nc3ccccc3nc12	21	2	55*	4	-5
CC(=O)c1ccc(-c2ccccc2)cc1	9	1	-3	1	8
CN1CCN(c2c(C#N)c(C(F)(F)F)nn2C)CC1	-1	0	1	1	-4
CN(C)CCOC(=O)c1cn(Cc2ccccc2)c2ccccc12	1	0	100*	0	-29
Cc1nn(-c2ccccc2)c2c1C(c1ccc3c(c1)OCO3)SCC(=O)N2 (centres undefined)	5	2	99*	0	-13
COc1ccc(-n2c(C)cc(C(=O)C[N+]34CCN(CC3)CC4)c2C)cc1	-1	0	-3	1	7
COc1ccccc1C(=O)C1CCCN(Cc2cnc(C)s2)C1 (centres undefined)	2	1	5	2	-2
COc1ccc(OCC(=O)N2CCN(C/C=C/c3ccccc3)CC2)cc1	0	2	73*	3	20
Cc1cc(OCCCC(=O)NCc2cccs2)ccc1Cl	9	0	56*	2	-25
COc1ccc2c(CN3CC=C(c4ccccc4)CC3)cc(=O)oc2c1	4	0	8	1	37
CCCCCc1nc2c(c(=O)c3ccccc3n2C)c(=O)n1C1CCCCCC1	12	1	99*	2	97*
CC1=CC(=C2C(=O)NC(=S)NC2=O)C=C(C(F)(F)F)N1CCc1ccccc1	0	0	-4	11*	-4
CCOc1ccc(CC2(CCc3ccncc3)C(=O)NC(=O)NC2=O)cc1	2	0	-7	0	-10
Cc1ccc(N2C(=O)NC(=O)/C(=C/C=C/c3ccco3)C2=O)cc1	3	-1	83*	5	3
CCCCCc1nc2ccccc2c(=O)n1-c1ccccc1[N+](=O)[O-]	14	2	51*	5	34
CC12CN3CC(C)(CN(C1)C3c1cccnc1)C2=O (centres undefined)	0	0	6	1	1
CC(=O)Nc1ccccc1C(=O)C(=O)Nc1cccc(C(=O)N2CCC3(CC2)OCCO3)c1	2	0	-7	1	13
Cc1ccc(C2(O)CC(C)N(C)CC2C)cc1 (centres undefined)	6	1	88*	8	15
CNC(=S)N1CC2CC(C1)c1cccc(=O)n1C2 (centres undefined)	4	1	-2	0	3
CCn1c(O)c(/C=N/NC(=O)c2ccncc2)c(=O)[nH]c1=S	-4	0	99*	4	-16
CCN(CC)CC(O)c1ccc(C2CCCC2)cc1 (centres undefined)	-7	2	94*	0	-1
SMILES	ABCG2 block	ABCB1 inh	L major viab	RAM network inh	WT yeast gro inh
Cc1cccc(OCC(=O)N2CCN(Cc3ccncc3)CC2)c1	3	1	0	1	10
CCCCS(=O)(=O)N1CCN(C(=N)N[N+](=O)[O-])CC1	10	1	-3	1	8
Cc1[nH]n(-c2ccccc2)c(=O)c1C(c1ccc([N+](=O)[O-])cc1)c1c(C)[nH]n(-c2ccccc2)c1=O	5	0	62*	5	19
CCN(CC)CCCOC(=O)C(OC(C)C)(c1ccccc1)c1ccccc1	1	1	89*	-1	36
CC(CCc1ccccc1)NC(C)C(O)c1ccc(O)cc1 (centres undefined)	0	0	89*	0	-5
Clc1ccc2c(c1)C(c1ccccc1Cl)=NCc1nnc(N3CCN(CCOc4ccccc4)CC3)n1-2	-15	-3	15	1	60*
Cc1ccc(CN2C(=O)NC(=O)C3(Cc4c(nc5ccccn5c4=O)N4CCCCCC43)C2=O)cc1 (centres undefined)	8	35	85*	4	31
CCc1c(C)nc(N)nc1N1N=C1SCCOc1ccccc1	4	0	19	1	10
CCc1ccccc1N1C(=O)/C(=C/c2ccc(N3CCN(C)CC3)o2)C(=O)NC1=S	1	0	12	2	10
CC1C(c2cccs2)=[N+]([O-])C(C)(C(=O)c2ccc(F)cc2)N1O (centres undefined)	/	/	-2	/	/
Cn1c(O)c(C=NCCCNC2CCCCC2)c(=O)n(C)c1=O	4	0	8	2	3
CCOC(=O)CN1C(=O)C2(C(C#N)=C(N)Oc3ccccc32)C(C(=O)OC)=C1C (centres undefined)	1	0	-2	1	26
CC(NCc1ccc(Cl)cc1)C(O)c1ccccc1 (centres undefined)	1	0	87*	1	43
CC(=O)OC1N=C(c2ccccc2)c2cc(C)ccc2NC1=O (centres undefined)	6	1	75*	0	-1
Cc1cc(C(=O)CS(=O)c2ccc(F)cc2)cc(C)c1OC(=O)N(C)C (centres undefined)	-1	-1	-3	0	-6
Clc1ccc(CNC2CN3CCC2CC3)cc1 (centres undefined)	0	0	92*	0	-8
CN(CC1COc2ccccc2O1)c1nc(-c2cccnc2)nc2ccccc12 (centres undefined)	2	3	69*	0	80*
CC1CCC(NCC(O)c2ccccc2)CC1 (centres undefined)	-8	-1	71*	1	5
Cc1cccc(CN2CCCC(C(=O)c3ccc(C(F)(F)F)cc3)C2)n1 (centres undefined)	2	1	79*	1	17
CCN(CCNc1ccc([N+](=O)[O-])c2cccnc12)S(=O)(=O)c1ccccc1	39	3	-5	5	-3
COc1cc(C2SCC(=O)Nc3c2c(C)nn3-c2ccccc2)cc(OC)c1OC (centres undefined)	0	0	91*	0	-3
CC1CCN(C(=O)c2ccc(N3CC4CC(C3)c3cccc(=O)n3C4)c([N+](=O)[O-])c2)CC1 (centres undefined)	2	/	71*	0	-23
Cc1ccc(C(=O)c2cc(Br)ccc2N)cc1	4	0	17	-1	21
COc1cc(/C=N/NC(=O)CN2CC(c3ccccc3)CC2=O)ccc1OC(=O)N(C)C (centres undefined)	1	0	-5	2	36
N=C(N)c1c(O)n(C2CCCCC2)c(=O)n(C2CCCCC2)c1=O	3	1	42	1	96*
O=C(c1cc(S(=O)(=O)N2CCC3(CC2)OCCO3)ccc1F)N1CCC2(CC1)OCCO2	1	0	-3	5	1
CCCCN(Cc1ccccc1)C1CCN(CCc2ccccc2)CC1	2	11	91*	2	21
